Reference: ChEMBL document CHEMBL1781992, “A novel monocarbonyl analogue of curcumin, (1E,4E)-1,5-bis(2,3-dimethoxyphenyl)penta-1,4-dien-3-one, induced cancer cell H460 apoptosis via activation of endoplasmic reticulum stress signaling pathway” (J Med Chem, 2011)
pIC50: −log10 of the molar value. Calls of active or inactive are those of the source. No cut-off for these calls is given here.

Experiments:
[1] = system: NCI-H460; assay: Cytotoxicity against human NCI-H460 cells after 72 hrs by MTT assay; format: functional, cell-based; settings: NCI-H460, 72 h
Outline: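 H460 cells grown in RPMI 1640 with 5% FBS at 37 °C, 10% CO2, treated 24 h after seeding. Compounds in DMSO diluted into medium at final 100, 33.3, 11.1 and 3.7 μg/mL for 72 h. MTT (5 mg/mL in 0.9% NaCl) added for 3 h, formazan dissolved in DMSO and read at 570 nm; IC50 derived.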

[2] = system: NCI-H460; assay: Induction of apoptosis in human NCI-H460 cells assessed as non-viable necrotic cells at 10 uM after 6 hrs by annexinV-propidium iodide staining based flow cytometric analysis relative to control; format: functional
Outline: (§1)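 H460 cells plated for 6 h, then treated with 5, 10 or 20 μM. Cells washed, trypsin-EDTA detached and resuspended in PBS, then stained with annexin V and propidium iodide plus RNase and 0.1% Triton X-100 for 30 min at 37 °C before flow cytometry. Figure legend gives 6 h incubation.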

[3] = system: NCI-H460; assay: Cytotoxicity against human NCI-H460 cells assessed as reduction of cell viability at 5 to 30 uM after 24 hrs by CellTiter-Glo analysis; format: functional, cell-based
Outline: (§2)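 H460 cells (5 × 10^3/well) seeded overnight, then given fresh medium containing compound from DMSO stock (final 5, 10, 20 μM; 2.5–30 μM in the figure) for 24 h. Viability measured with CellTiter-Glo and expressed as percent of vehicle-treated cells; Student's t test.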

[4] = system: NCI-H460; assay: Induction of GRP78 mRNA expression in human NCI-H460 cells at 5 to 20 uM after 3 hrs by real time quantitative PCR analysis; format: functional, cell-based
Outline: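 H460 cells treated across a concentration range for 3 h. GRP78 mRNA quantified by RT-qPCR, normalized to β-actin and expressed as percent of vehicle.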

[5] = system: NCI-H460; assay: Induction of apoptosis in human NCI-H460 cells assessed as viable cells at 20 uM after 6 hrs by annexinV-propidium iodide staining based flow cytometric analysis relative to control; format: functional; settings: NCI-H460, 6 h, read-out: Activity; outline: as §1
[6] = system: NCI-H460; assay: Induction of ATF-4 protein expression level in human NCI-H460 cells at 5 to 20 uM after 6 hrs by Western blot analysis; format: functional, cell-based
Outline: (§3)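 H460 cells exposed to 20 μM for varying times, or to a range of concentrations for 6 h. ATF-4 and XBP-1 protein measured by Western blot with actin as loading control.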

[7] = system: NCI-H460; assay: Induction of apoptosis in human NCI-H460 cells assessed as early apoptotic cells at 10 uM after 6 hrs by annexinV-propidium iodide staining based flow cytometric analysis relative to control; format: functional; outline: as §1
[8] = system: NCI-H460; assay: Induction of XBP-1 protein expression level in human NCI-H460 cells at 5 to 20 uM after 6 hrs by Western blot analysis; format: functional, cell-based; outline: as §3
[9] = system: NCI-H460; assay: Induction of apoptosis in human NCI-H460 cells at 5 to 30 uM after 24 hrs by flow cytometric analysis; format: functional, cell-based
[10] = system: NCI-H460; assay: Induction of apoptosis in human NCI-H460 cells assessed as late apoptotic cells at 20 uM after 6 hrs by annexinV-propidium iodide staining based flow cytometric analysis relative to control; format: functional; outline: as §1
[11] = system: NCI-H460; assay: Induction of CHOP mRNA expression in human NCI-H460 cells at 20 uM after 12 hrs by real time quantitative PCR analysis; format: functional, cell-based
Outline: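 H460 cells exposed to a concentration range for 6 or 12 h. CHOP mRNA measured by RT-PCR/qPCR and normalized to β-actin.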

[12] = system: NCI-H460; assay: Induction of apoptosis in human NCI-H460 cells at 20 uM after 6 hrs by flow cytometric analysis; format: functional; outline: as §1
[13] = system: NCI-H460; assay: Induction of apoptosis in human NCI-H460 cells assessed as activation of caspase 3 activity at 20 uM after 24 hrs by Western blot analysis; format: functional, cell-based
[14] = system: NCI-H460; assay: Induction of apoptosis in human NCI-H460 cells assessed as late apoptotic cells at 5 uM after 6 hrs by annexinV-propidium iodide staining based flow cytometric analysis relative to control; format: functional; outline: as §1
[15] = system: NCI-H460; assay: Induction of GRP78 protein expression in human NCI-H460 cells at 5 to 20 uM after 3 hrs by Western blot analysis; format: functional, cell-based
Outline: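 H460 cells treated for 3 h; GRP78 protein detected by Western blot with actin as loading control.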

[16] = system: NCI-H460; assay: Decrease in p53 expression in human NCI-H460 cells at 20 uM after 12 hrs by Western blot analysis; format: functional, cell-based
Outline: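 H460 cells exposed to 20 μM for varying times, or to a range of concentrations for 12 h. Lysates made in Tris-HCl pH 7.4/NaCl/NP40/SDS buffer with protease and phosphatase inhibitors, then probed for p53 by Western blot with chemiluminescent detection; bands quantified by densitometry.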

[17] = system: NCI-H460; assay: Cytotoxicity against human NCI-H460 cells assessed as reduction of cell viability at 5 to 20 uM after 24 hrs by CellTiter-Glo analysis; format: functional, cell-based; outline: as §2
[18] = system: NCI-H460; assay: Induction of apoptosis in human NCI-H460 cells assessed as viable cells at 10 uM after 6 hrs by annexinV-propidium iodide staining based flow cytometric analysis relative to control; format: functional; settings: NCI-H460, 6 h, read-out: Activity; outline: as §1
[19] = system: NCI-H460; assay: Induction of apoptosis in human NCI-H460 cells assessed as viable cells at 5 uM after 6 hrs by annexinV-propidium iodide staining based flow cytometric analysis relative to control; format: functional; settings: NCI-H460, 6 h, read-out: Activity; outline: as §1
[20] = system: NCI-H460; assay: Induction of CHOP protein expression in human NCI-H460 cells at 20 uM after 6 to 24 hrs by Western blot analysis; format: functional, cell-based
Outline: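 H460 cells treated for 6–24 h, or across a range of concentrations. CHOP protein measured by Western blot, densitometry expressed as percent of control; Student's t test.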

[21] = system: NCI-H460; assay: Induction of apoptosis in human NCI-H460 cells assessed as non-viable necrotic cells at 20 uM after 6 hrs by annexinV-propidium iodide staining based flow cytometric analysis relative to control; format: functional; outline: as §1
[22] = system: NCI-H460; assay: Induction of apoptosis in human NCI-H460 cells assessed as non-viable necrotic cells at 5 uM after 6 hrs by annexinV-propidium iodide staining based flow cytometric analysis relative to control; format: functional; outline: as §1
[23] = system: NCI-H460; assay: Induction of apoptosis in human NCI-H460 cells assessed as early apoptotic cells at 20 uM after 6 hrs by annexinV-propidium iodide staining based flow cytometric analysis relative to control; format: functional; outline: as §1
[24] = system: NCI-H460; assay: Induction of apoptosis in human NCI-H460 cells assessed as activation of caspase 9 activation at 20 uM after 24 hrs by Western blot analysis; format: functional, cell-based
[25] = molecular target: Transcription factor Jun (Homo sapiens) (UniProt P05412); assay: Induction of c-Jun phosphorylation in human NCI-H460 cells at 20 uM after 12 hrs by Western blot analysis; format: cell-based
Outline: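 H460 cells cultured in RPMI 1640 with 5% heat-inactivated FBS at 37 C, 10% CO2; exposed to 20 μM for a time course. Lysed at 0 C in Tris-HCl pH 7.4 buffer with NP40, SDS, and protease/phosphatase inhibitors. Phospho-c-Jun detected by Western blot with chemiluminescence, actin as loading control; band density quantified.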

[26] = system: NCI-H460; assay: Induction of apoptosis in human NCI-H460 cells assessed as early apoptotic cells at 5 uM after 6 hrs by annexinV-propidium iodide staining based flow cytometric analysis relative to control; format: functional; outline: as §1
[27] = system: NCI-H460; assay: Cytotoxicity against human NCI-H460 cells assessed as cell viability at 20 uM after 24 hrs by CellTiter-Glo analysis; format: functional; settings: NCI-H460, 24 h, read-out: Activity; outline: as §2
[28] = system: NCI-H460; assay: Induction of apoptosis in human NCI-H460 cells assessed as late apoptotic cells at 10 uM after 6 hrs by annexinV-propidium iodide staining based flow cytometric analysis relative to control; format: functional; outline: as §1

Chain of Transcription factor Jun (Homo sapiens) (P05412 whole entry): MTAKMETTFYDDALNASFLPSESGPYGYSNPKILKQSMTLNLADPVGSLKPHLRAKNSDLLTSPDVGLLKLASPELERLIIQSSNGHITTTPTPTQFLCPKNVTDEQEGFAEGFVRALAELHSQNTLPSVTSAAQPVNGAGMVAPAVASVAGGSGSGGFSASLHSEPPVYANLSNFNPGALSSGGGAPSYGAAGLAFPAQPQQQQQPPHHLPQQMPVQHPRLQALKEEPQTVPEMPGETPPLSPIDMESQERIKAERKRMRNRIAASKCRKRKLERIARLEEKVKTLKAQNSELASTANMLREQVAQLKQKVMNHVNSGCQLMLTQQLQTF

In the case of O=C(/C=C/c1ccccc1Br)/C=C/c1ccccc1Br, the pIC50 [1] was 5.24.

In the case of COc1cc(/C=C/C(=O)CC(=O)/C=C/c2ccc(O)c(OC)c2)ccc1O [CURCUMIN], the Activity [2] was 0.23%, the Activity [3] was “inactive” and the Activity [4] was “inactive”. The viability at 20 µM [5] was 83.6%, the Activity [6] was “inactive” and the Activity [7] was 8.57%. For the same compound, the Activity [8] was “inactive”, the Activity [9] was “inactive” and the Activity [10] was 4.06%. For the same compound, the Activity [11] was “inactive”, the Activity [12] was 12.02% and the pIC50 [1] was 4.69. The Activity [13] was “inactive”, the Activity [14] was 3.66% and the Activity [15] was “inactive”. The Activity [16] was “inactive”, the Activity [17] was “inactive” and the viability at 10 µM [18] was 89.2%. The viability at 5 µM [19] was 87.9%, the Activity [20] was “inactive” and the Activity [21] was 0.32%. The Activity [22] was 0.46%, the Activity [23] was 12.02% and the Activity [24] was “inactive”. For the same compound, the Activity [25] was “inactive”, the Activity [26] was 7.97% and the viability at 20 µM [27] was 70%. For the same compound, the Activity [28] was 2.06%.

CN(C)CCCOc1ccc(/C=C2\CC/C(=C\c3ccc(OCCCN(C)C)cc3)C2=O)cc1 gave a pIC50 [1] of 5.08.
